Entries after “also recorded” stand apart in the source; their conditions may differ. Numbered stars: 1 amine (or outer) side, 2 acyl side, 3 side chain; on linkers, the order of the positions; unused ones are H or OH. Square brackets hold non-standard residues; d marks the D form. Side chains are listed from the residue outwards. Peptide text beside a SMILES is read from it. * marks the point of attachment. Ethylenediamine = C(CN[*:2])N[*:1]; Hyp = O=C(O)[C@@H]1C[C@@H](O)CN1; Phg = N[C@H](C(=O)O)c1ccccc1; CO = O=C([*:1])[*:2]; Bn = c1ccc(C*)cc1
Legend:
[1] = Docetaxel pharmacokinetics; assay type: in vivo, human; conditions: docetaxel 75 mg/m2 intravenously, coadministration of SOM230; single-agent docetaxel PK not done
[2] = system: mCRPC; conditions: no different between the 2 arms; cited from earlier work
[3] = Pasireotide pharmacokinetics, radioimmunoassay with I-125-pasireotide; assay type: in vivo, human; conditions: intramuscular every 28 days
In short: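 Competitive radioimmunoassay on patient samples: samples or standards incubated with I-125-pasireotide tracer and antiserum; immune complexes captured on anti-rabbit-coated magnetic beads, unbound fraction washed away, bound radioactivity read in gamma counter. Dosing: long-acting IM injection every 28 days at 40, 60 or 80 mg, with docetaxel 75 mg/m2 IV every 21 days and prednisone 5 mg orally twice daily.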

[4] = system: patients with metastatic castrate-resistant prostate cancer (mCRPC); experiment: Phase I dose escalation: dose-limiting toxicity, MTD and toxicities; assay type: in vivo, human
[5] = system: sst5; conditions: extremely high affinity compared to octreotide; cited from earlier work
[6] = system: PC3 cells; conditions: cited from earlier work
[7] = system: sst1; conditions: extremely high affinity compared to octreotide; cited from earlier work
[8] = system: sst2; conditions: extremely high affinity compared to octreotide; cited from earlier work
[9] = system: DU145 cells; conditions: cited from earlier work
[10] = system: sst3; conditions: extremely high affinity compared to octreotide; cited from earlier work
[11] = 60 mg dose level, 12 patients evaluated, number of patients

## CC(=O)O[C@@]12CO[C@@H]1C[C@H](O)[C@@]1(C)C(=O)[C@H](O)C3=C(C)[C@@H](OC(=O)[C@H](O)[C@@H](NC(=O)OC(C)(C)C)c4ccccc4)C[C@@](O)([C@@H](OC(=O)c4ccccc4)[C@H]21)C3(C)C [Docetaxel]
[1]
  Docetaxel clearance compared with the data reported in the literature: 3- to 4 fold higher

## C[C@]12CC[C@@H]3c4ccc(OC(=O)N(CCCl)CCCl)cc4CC[C@H]3[C@@H]1CC[C@@H]2O [estramustine]
[2]
  Median OS: 18 months

## NCCCC[C@@H]1NC(=O)[C@@H](Cc2c[nH]c3ccccc23)NC(=O)[C@H](c2ccccc2)NC(=O)[C@@H]2C[C@@H](OC(=O)NCCN)CN2C(=O)[C@H](Cc2ccccc2)NC(=O)[C@H](Cc2ccc(OCc3ccccc3)cc2)NC1=O [Pasireotide] (cyclo([Hyp]([CO-Ethylenediamine])[Phg][dW]KY(Bn)F))
[3]
  Steady state established in most patients: ≤ 57 days
[4]; [11]
  Dehydration, Grade 1: 0 n
  Dehydration, Grade 2: 0 n
  Dehydration, Grade 3: 1 n
  Dehydration, Grade 4: 0 n
  Diarrhea, Grade 1: 2 n
  Diarrhea, Grade 2: 1 n
  Diarrhea, Grade 3: 0 n
  Diarrhea, Grade 4: 0 n
  Dry Mouth, Grade 1: 1 n
  Dry Mouth, Grade 2: 0 n
  Dry Mouth, Grade 3: 0 n
  Dry Mouth, Grade 4: 0 n
  Electrocardiogram QT Corrected Interval Prolong, Grade 1: 0 n
  Electrocardiogram QT Corrected Interval Prolong, Grade 2: 1 n
  Electrocardiogram QT Corrected Interval Prolong, Grade 3: 0 n
  Electrocardiogram QT Corrected Interval Prolong, Grade 4: 0 n
  Hyperglycemia, Grade 1: 0 n
  Hyperglycemia, Grade 2: 0 n
  Hyperglycemia, Grade 3: 3 n
  Hyperglycemia, Grade 4: 0 n
  Hyperkalemia, Grade 1: 0 n
  Hyperkalemia, Grade 2: 1 n
  Hyperkalemia, Grade 3: 0 n
  Hyperkalemia, Grade 4: 0 n
  Hypertension, Grade 1: 0 n
  Hypertension, Grade 2: 0 n
  Hypertension, Grade 3: 2 n
  Hypertension, Grade 4: 0 n
  Hyponatremia, Grade 1: 0 n
  Hyponatremia, Grade 2: 0 n
  Hyponatremia, Grade 3: 1 n
  Hyponatremia, Grade 4: 0 n
  Hypophosphatemia, Grade 1: 0 n
  Hypophosphatemia, Grade 2: 0 n
  Hypophosphatemia, Grade 3: 3 n
  Hypophosphatemia, Grade 4: 0 n
  Hypotension, Grade 1: 0 n
  Hypotension, Grade 2: 0 n
  Hypotension, Grade 3: 1 n
  Hypotension, Grade 4: 0 n
  Injection Site Reaction, Grade 1: 1 n
  Injection Site Reaction, Grade 2: 0 n
  Injection Site Reaction, Grade 3: 0 n
  Injection Site Reaction, Grade 4: 0 n
  Rash Acneiform, Grade 1: 1 n
  Rash Acneiform, Grade 2: 0 n
  Rash Acneiform, Grade 3: 0 n
  Rash Acneiform, Grade 4: 0 n
  Urinary Frequency, Grade 1: 1 n
  Urinary Frequency, Grade 2: 0 n
  Urinary Frequency, Grade 3: 0 n
  Urinary Frequency, Grade 4: 0 n
[4]; 60 mg dose, twelve patients evaluated
  Grade 4 or 5 toxicities: None of the patients experienced Grade 4 or 5 toxicities
[4]; 80-mg dose level of pasireotide
  Dose-limiting toxicities observed: Grade 4 hyperglycemia unresponsive to therapy and Grade 4 neutropenia lasting for > 7 days in 1 patient each; also recorded: One patient had Grade 4 amylase elevation and the other had Grade 3 hyperglycemia requiring hospitalization
[4]; in vivo
  Hospitalizations because of hyperglycemia probably or definitely related to SOM230: Three
[5]
  Binding to sst5: binds
[6]
  Growth factor secretion in PC3 cells: reduced secretion of stem cell factor and platelet-derived growth factor
[7]
  Binding to sst1: binds
[8]
  Binding to sst2: binds
[9]
  Growth factors in DU145 cells: decreased transforming growth factor-β and basic fibroblast growth factor
[10]
  Binding to sst3: binds
